Data reported in ChEMBL document CHEMBL2046297, “Synthesis and evaluation of substituted dibenzo[c,e]azepine-5-ones as P-glycoprotein-mediated multidrug resistance reversal agents” (Bioorg Med Chem Lett, 2012).
pIC50: −log10 of the molar value. Activity calls are given as the source filed them. The rule behind the calls is not given here.

Tests used:
K562 [1] = experiment: Antiproliferative activity against human K562 cells after 72 hrs by MTS assay; type: functional, cell-based; conditions: K562, 72 h
Summary of the method: (§1)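 Growth inhibition of parental K562 and drug-resistant K562/A02 leukemia cells, measured by MTS after 72 h exposure. IC50 is the concentration giving a 50% drop in cell growth. Values are means of three experiments. ADR served as positive control.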

[2] = Antiproliferative activity against multidrug-resistant human K562/A02 cells overexpressing p-glycoprotein after 72 hrs by MTS assay; type: functional, cell-based; conditions: K562/A02, 72 h; summary of the method: as §1
[3] = biological target: ATP-dependent translocase ABCB1 (Homo sapiens, UniProt P08183); experiment: Inhibition of P-glycoprotein-mediated rhodamine 123 uptake expressed in multidrug-resistant human K562/A02 cells assessed as fluorescence activity ratio at 10 uM after 72 hrs by flow cytometry relative to untreated control; type: cell-based; conditions: k562/a02, 72 h
Summary of the method: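 Rh123 accumulation in P-gp-overexpressing K562/A02 cells with compound at 10 µM. FAR is the ratio of mean Rh123 fluorescence intensity in treated versus untreated cells. VRP served as positive control.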

K562/A02 [4] = experiment: Inhibition of Pgp-mediated multidrug-resistance in human K562/A02 cells assessed as potentiation of adriamycin-induced cytotoxicity after 72 hrs by MTS assay; type: cell-based
Summary of the method: (§2)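 Chemosensitization was tested by co-treating K562/A02 cells with 2 µM ADR or K562 cells with 0.04 µM ADR, plus compound at 2.5, 5 or 10 µM, for 72 h. Survival was read by MTS and compared with ADR alone. VRP served as positive control.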

K562 [5] = experiment: Potentiation of adriamycin-induced cytotoxicity in human K562 cells after 72 hrs by MTS assay; type: functional, cell-based; summary of the method: as §2
K562/A02 [6] = experiment: Inhibition of Pgp-mediated rhodamine-123 efflux in multidrug-resistance human K562/A02 cells assessed as increase in intracellular accumulation of rhodamine-123 after 60 mins by fluorescence microscopic analysis; type: cell-based
Summary of the method: (§3)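 K562/A02 cells were incubated with 0.5 µM Rh123 or 0.5 µM ADR, with or without 0.33, 3.3 or 10 µM compound, at 37 °C for 30 min. K562 cells received dye only. Cells were washed twice in PBS, resuspended in medium and left 60 min at 37 °C for efflux. Read-out was fluorescence microscopy or flow cytometry (ex/em 488/520 nm Rh123; 488/570 nm ADR). Vehicle was 0.1% DMSO.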

K562/A02 [7] = experiment: Inhibition of Pgp-mediated adriamycin efflux in multidrug-resistance human K562/A02 cells assessed as increase in intracellular accumulation of adriamycin after 60 mins by FACS flow cytometry; type: cell-based; summary of the method: as §3
K562/A02 [8] = experiment: Survival of human K562/A02 cells in presence of adriamycin at 5 uM after 72 hrs by MTS assay
K562/A02 [9] = experiment: Survival of human K562/A02 cells in presence of adriamycin at 10 uM after 72 hrs by MTS assay
K562/A02 [10] = experiment: Survival of human K562/A02 cells in presence of adriamycin at 2.5 uM after 72 hrs by MTS assay

Sequence of ATP-dependent translocase ABCB1 (P08183 whole entry): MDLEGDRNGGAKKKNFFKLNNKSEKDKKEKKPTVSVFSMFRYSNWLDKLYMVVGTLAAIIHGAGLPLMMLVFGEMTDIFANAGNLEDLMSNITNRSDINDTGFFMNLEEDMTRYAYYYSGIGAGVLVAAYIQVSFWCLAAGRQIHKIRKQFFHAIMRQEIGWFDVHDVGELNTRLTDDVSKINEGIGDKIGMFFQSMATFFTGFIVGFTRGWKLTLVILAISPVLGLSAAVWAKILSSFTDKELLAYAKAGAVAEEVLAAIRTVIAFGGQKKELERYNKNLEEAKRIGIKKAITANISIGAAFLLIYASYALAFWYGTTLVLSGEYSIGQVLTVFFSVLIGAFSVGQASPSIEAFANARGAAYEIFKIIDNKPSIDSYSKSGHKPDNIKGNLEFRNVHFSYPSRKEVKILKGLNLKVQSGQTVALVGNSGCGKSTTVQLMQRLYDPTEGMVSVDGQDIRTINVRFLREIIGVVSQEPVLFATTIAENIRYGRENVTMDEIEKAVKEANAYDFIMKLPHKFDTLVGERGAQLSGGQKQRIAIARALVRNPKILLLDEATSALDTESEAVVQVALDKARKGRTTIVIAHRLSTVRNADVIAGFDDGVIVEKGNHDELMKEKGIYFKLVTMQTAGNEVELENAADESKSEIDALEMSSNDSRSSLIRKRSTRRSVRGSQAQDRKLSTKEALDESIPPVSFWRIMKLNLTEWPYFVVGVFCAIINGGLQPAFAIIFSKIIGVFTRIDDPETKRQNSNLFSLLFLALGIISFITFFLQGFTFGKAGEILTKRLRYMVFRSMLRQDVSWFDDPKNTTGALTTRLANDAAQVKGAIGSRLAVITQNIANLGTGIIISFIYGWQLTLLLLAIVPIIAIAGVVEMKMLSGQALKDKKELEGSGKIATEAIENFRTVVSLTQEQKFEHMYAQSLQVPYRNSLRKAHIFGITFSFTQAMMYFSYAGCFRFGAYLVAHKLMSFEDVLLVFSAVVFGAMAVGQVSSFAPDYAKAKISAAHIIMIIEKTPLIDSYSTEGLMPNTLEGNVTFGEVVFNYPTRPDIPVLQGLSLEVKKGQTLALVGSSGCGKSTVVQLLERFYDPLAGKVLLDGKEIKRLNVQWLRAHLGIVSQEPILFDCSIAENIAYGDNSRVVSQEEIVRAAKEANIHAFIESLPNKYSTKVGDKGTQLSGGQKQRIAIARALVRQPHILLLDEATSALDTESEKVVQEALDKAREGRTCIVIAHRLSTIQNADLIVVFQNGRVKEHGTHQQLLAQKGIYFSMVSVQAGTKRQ

| SMILES | pIC50 (K562 [1]) | Ratio [3] | pIC50 [2] | inhibition (K562/A02 [4]) | Activity (K562 [5]) | inhibition (K562/A02 [6]) | inhibition (K562/A02 [7]) | survival rate (K562/A02 [8]) [%] | survival rate (K562/A02 [9]) [%] | survival rate (K562/A02 [10]) [%] |
| --- | --- | --- | --- | --- | --- | --- | --- | --- | --- | --- |
| COc1cc2c(c3c1OCO3)-c1c(cc(OC)c3c1OCO3)C(=O)N(CCN1CCCC1)C2 | < 4.00 | 1.65 | < 4.00 |  |  |  |  |  |  |  |
| COc1ccc(CCN(C)CCCC(C#N)(c2ccc(OC)c(OC)c2)C(C)C)cc1OC (configuration not stated) [VERAPAMIL] |  | 4.16 |  |  |  |  |  |  |  |  |
| COc1cc2c(c3c1OCO3)-c1c(cc(OC)c3c1OCO3)C(=O)N(CCN1CCOCC1)C2 | < 4.00 | 3.23 | < 4.00 |  |  |  |  |  |  |  |
| COc1cc2c(c3c1OCO3)-c1c(cc(OC)c3c1OCO3)C(=O)N(CCN1CCN(C)CC1)C2 | < 4.00 | 1.03 | < 4.00 |  |  |  |  |  |  |  |

Continued, in another order:

| pIC50 (K562 [1]) | Ratio [3] | SMILES | pIC50 [2] | inhibition (K562/A02 [4]) | Activity (K562 [5]) | inhibition (K562/A02 [6]) | inhibition (K562/A02 [7]) | survival rate (K562/A02 [8]) [%] | survival rate (K562/A02 [9]) [%] | survival rate (K562/A02 [10]) [%] |
| --- | --- | --- | --- | --- | --- | --- | --- | --- | --- | --- |
| < 4.00 | 1.44 | COc1cc2c(c3c1OCO3)-c1c(cc(OC)c3c1OCO3)C(=O)N(CCN(C)C)C2 | < 4.00 |  |  |  |  |  |  |  |
| < 4.00 | 2.84 | CCCN(CCC)CCN1Cc2cc(OC)c3c(c2-c2c(cc(OC)c4c2OCO4)C1=O)OCO3 | < 4.00 |  |  |  |  |  |  |  |
| 4.05 | 3.46 | COc1cc2c(c3c1OCO3)-c1c(cc(OC)c3c1OCO3)C(=O)N(CCN1CCCCC1)C2 | 4.04 |  |  |  |  |  |  |  |
| 4.20 | 2.57 | CCN(CC)CCN1Cc2cc(OC)c3c(c2-c2c(cc(OC)c4c2OCO4)C1=O)OCO3 | 4.02 |  |  |  |  |  |  |  |
| 4.31 | 14.11 | COc1cc2c(c3c1OCO3)-c1c(cc(OC)c3c1OCO3)C(=O)N(CCN1CCN(Cc3ccccc3)CC1)C2 | 4.25 | Dose-dependent effect | inactive | Dose-dependent effect | Dose-dependent effect | 19.9 | 7.5 | 33.9 |
